Measurements: ChEMBL document CHEMBL1833842, “1,3-Dihydro-2H-indol-2-ones derivatives: design, synthesis, in vitro antibacterial, antifungal and antitubercular study” (2011)
≈ marks a conversion by molar mass, not a printed value.

Columns and labels:
[1] = system: Mycobacterium tuberculosis; test: Antituberculosis activity against 5 x 10^4 inoculum per tube Mycobacterium tuberculosis H37Rv after 24 hrs by Lowenstein-Jensen method; assay type: functional
Summary of the method: (§1)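 Conventional Lowenstein-Jensen method. Compound dilutions were made from a DMSO stock and added to liquid L-J medium, which was sterilized by inspissation. Tubes were incubated 24 h at 37 °C, then streaked with H37Rv (5 × 10⁴ bacilli per tube) harvested into 0.85% saline. Growth was checked at 12, 22 and 28 days at 37 °C against medium-only controls. MIC was the concentration giving no colonies or <20 colonies.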

[2] = system: Mycobacterium tuberculosis; test: Antituberculosis activity against 5 x 10^4 bacilli per tube Mycobacterium tuberculosis H37Rv assessed as growth inhibition at 40 ug/mL incubated for 24 hrs measured after 28 days; assay type: functional; details: read-out: GI; summary of the method: as §1
Aspergillus clavatus = test: Antifungal activity against 10^8 CFU/mL Aspergillus clavatus MTCC 1323 by broth microdilution method; assay type: functional
Summary of the method: (§2)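 Fungal MTCC cultures came from IMTECH Chandigarh. Mueller-Hinton broth served as growth and dilution medium, with DMSO as diluent. Inoculum was set to 10⁸ CFU/mL by turbidity. Serial dilutions from a 2000 stock gave a primary screen at 500, 250 and 125, followed by a secondary dilution series for actives. MIC was the lowest concentration inhibiting growth.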

Aspergillus niger = test: Antifungal activity against 10^8 CFU/mL Aspergillus niger MTCC 282 by broth microdilution method; assay type: functional; summary of the method: as §2
Candida albicans = test: Antifungal activity against 10^8 CFU/mL Candida albicans MTCC 227 by broth microdilution method; assay type: functional; summary of the method: as §2
Bacillus subtilis = test: Antibacterial activity against 10^8 CFU/mL Bacillus subtilis MTCC 441 by broth microdilution method; assay type: functional
Summary of the method: (§3)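 MTCC bacterial strains from IMTECH Chandigarh were grown in Mueller-Hinton broth, which was also used to dilute the compounds. Inoculum was turbidity-adjusted to 10⁸ CFU/mL, and DMSO served as diluent. Compounds from a 2000 stock were screened first at 500, 250 and 125; actives were retested in a second dilution series. Tubes were incubated overnight at 37 °C, and MIC was the lowest concentration with no visible growth. Clear tubes were subcultured overnight at 37 °C to tell bacteriostatic from bactericidal.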

Streptococcus pyogenes = test: Antibacterial activity against 10^8 CFU/mL Streptococcus pyogenes MTCC 442 by broth microdilution method; assay type: functional; summary of the method: as §3
Staphylococcus aureus = test: Antibacterial activity against 10^8 CFU/mL Staphylococcus aureus MTCC 96 by broth microdilution method; assay type: functional; summary of the method: as §3
Salmonella typhi = test: Antibacterial activity against 10^8 CFU/mL Salmonella typhi MTCC 98 by broth microdilution method; assay type: functional, Salmonella enterica subsp. enterica serovar Typhi; details: Salmonella enterica
Summary of the method: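 Broth microdilution in Mueller-Hinton broth with MTCC strains, inoculum adjusted by turbidity to 10⁸ CFU/mL. Compounds were diluted from DMSO. Primary screen used 500, 250 and 125 concentrations, and actives were serially diluted further. Tubes were incubated overnight at 37 °C. MIC was the lowest concentration with no visible growth. Clear tubes were subcultured overnight at 37 °C to judge bacteriostatic versus bactericidal.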

Klebsiella pneumoniae = test: Antibacterial activity against 10^8 CFU/mL Klebsiella pneumoniae MTCC 109 by broth microdilution method; assay type: functional; summary of the method: as §3
Escherichia coli = test: Antibacterial activity against 10^8 CFU/mL Escherichia coli MTCC 443 by broth microdilution method; assay type: functional; summary of the method: as §3
Pseudomonas aeruginosa = test: Antibacterial activity against 10^8 CFU/mL Pseudomonas aeruginosa MTCC 1688 by broth microdilution method; assay type: functional; summary of the method: as §3
[3] = system: Mycobacterium tuberculosis; test: Antituberculosis activity against 5 x 10^4 bacilli per tube Mycobacterium tuberculosis H37Rv assessed as growth inhibition at 25 ug/mL incubated for 24 hrs measured after 28 days; assay type: functional; details: read-out: GI; summary of the method: as §1
[4] = system: Mycobacterium tuberculosis; test: Antituberculosis activity against 5 x 10^4 bacilli per tube Mycobacterium tuberculosis H37Rv assessed as growth inhibition at 1000 ug/mL incubated for 24 hrs measured after 28 days; assay type: functional; details: read-out: GI; summary of the method: as §1
[5] = system: Mycobacterium tuberculosis; test: Antituberculosis activity against 5 x 10^4 bacilli per tube Mycobacterium tuberculosis H37Rv assessed as growth inhibition at 62.5 ug/mL incubated for 24 hrs measured after 28 days; assay type: functional; details: read-out: GI; summary of the method: as §1
[6] = system: Mycobacterium tuberculosis; test: Antituberculosis activity against 5 x 10^4 inoculum per tube Mycobacterium tuberculosis H37Rv assessed as growth inhibition at 500 ug/mL incubated for 24 hrs measured after 28 days; assay type: functional; details: read-out: GI; summary of the method: as §1

| SMILES | MIC [1] | inhibition of growth at 40 µg/mL [2] | MIC (Aspergillus clavatus) | MIC (Aspergillus niger) | MIC (Candida albicans) | MIC99 (Bacillus subtilis) | MIC99 (Streptococcus pyogenes) | MIC99 (Staphylococcus aureus) | MIC99 (Salmonella typhi) | MIC99 (Klebsiella pneumoniae) | MIC99 (Escherichia coli) | MIC99 (Pseudomonas aeruginosa) | inhibition of growth at 25 µg/mL [3] | inhibition of growth at 1000 µg/mL [4] | inhibition of growth at 62.5 µg/mL [5] | inhibition of growth at 500 µg/mL [6] |
| --- | --- | --- | --- | --- | --- | --- | --- | --- | --- | --- | --- | --- | --- | --- | --- | --- |
| CO[C@H]1/C=C/O[C@@]2(C)Oc3c(C)c(O)c4c(O)c(c(/C=N/N5CCN(C)CC5)c(O)c4c3C2=O)NC(=O)/C(C)=C\C=C\[C@H](C)[C@H](O)[C@@H](C)[C@@H](O)[C@@H](C)[C@H](OC(C)=O)[C@@H]1C [RIFAMPIN] | 40 µg/mL (≈ 48.6 µM) | 98% |  |  |  |  |  |  |  |  |  |  |  |  |  |  |
| CC1=C(c2nnc(/N=C3\C(=O)Nc4ccc(F)cc43)s2)C(c2ccccc2)NC(=S)N1 (stereo unspecified) | 25 µg/mL (≈ 55.5 µM) |  | 100 µg/mL (≈ 222 µM) | 100 µg/mL (≈ 222 µM) | 100 µg/mL (≈ 222 µM) | 100 µg/mL (≈ 222 µM) | 100 µg/mL (≈ 222 µM) | 62.5 µg/mL (≈ 139 µM) | 100 µg/mL (≈ 222 µM) | 100 µg/mL (≈ 222 µM) | 62.5 µg/mL (≈ 139 µM) | 62.5 µg/mL (≈ 139 µM) | 99% |  |  |  |
| O=C(N[C@H](CO)[C@H](O)c1ccc([N+](=O)[O-])cc1)C(Cl)Cl [CHLORAMPHENICOL] |  |  |  |  |  | 50 µg/mL (≈ 155 µM) | 50 µg/mL (≈ 155 µM) | 50 µg/mL (≈ 155 µM) | 50 µg/mL (≈ 155 µM) | 50 µg/mL (≈ 155 µM) | 50 µg/mL (≈ 155 µM) | 50 µg/mL (≈ 155 µM) |  |  |  |  |
| CC1=C(c2nnc(/N=C3\C(=O)Nc4ccccc43)s2)C(c2ccccc2)NC(=O)N1 (stereo unspecified) | 1000 µg/mL (≈ 2400 µM) |  | 250 µg/mL (≈ 600 µM) | 250 µg/mL (≈ 600 µM) | 250 µg/mL (≈ 600 µM) | 500 µg/mL (≈ 1200 µM) | 500 µg/mL (≈ 1200 µM) | 500 µg/mL (≈ 1200 µM) | 250 µg/mL (≈ 600 µM) | 250 µg/mL (≈ 600 µM) | 500 µg/mL (≈ 1200 µM) | 250 µg/mL (≈ 600 µM) |  | 98% |  |  |
| COC1=CC(=O)C[C@@H](C)[C@]12Oc1c(Cl)c(OC)cc(OC)c1C2=O [GRISEOFULVIN] |  |  | 100 µg/mL (≈ 283 µM) | 100 µg/mL (≈ 283 µM) | 500 µg/mL (≈ 1420 µM) |  |  |  |  |  |  |  |  |  |  |  |
| CC1=C(c2nnc(/N=C3\C(=O)Nc4ccc(Cl)cc43)s2)C(c2ccccc2)NC(=S)N1 (stereo unspecified) | 62.5 µg/mL (≈ 134 µM) |  | 500 µg/mL (≈ 1070 µM) | 500 µg/mL (≈ 1070 µM) | 500 µg/mL (≈ 1070 µM) | 100 µg/mL (≈ 214 µM) | 200 µg/mL (≈ 428 µM) | 200 µg/mL (≈ 428 µM) | 200 µg/mL (≈ 428 µM) | 200 µg/mL (≈ 428 µM) | 200 µg/mL (≈ 428 µM) | 100 µg/mL (≈ 214 µM) |  |  | 99% |  |
| CC1=C(c2nnc(/N=C3\C(=O)Nc4ccccc43)s2)C(c2ccccc2)NC(=S)N1 (stereo unspecified) | 500 µg/mL (≈ 1160 µM) |  | 500 µg/mL (≈ 1160 µM) | 500 µg/mL (≈ 1160 µM) | > 1000 µg/mL | 200 µg/mL (≈ 462 µM) | 200 µg/mL (≈ 462 µM) | 200 µg/mL (≈ 462 µM) | 200 µg/mL (≈ 462 µM) | 200 µg/mL (≈ 462 µM) | 500 µg/mL (≈ 1160 µM) | 200 µg/mL (≈ 462 µM) |  |  |  | 98% |
| CC1=C(c2nnc(/N=C3\C(=O)Nc4ccc([N+](=O)[O-])cc43)s2)C(c2ccccc2)NC(=O)N1 (stereo unspecified) | 62.5 µg/mL (≈ 135 µM) |  | 500 µg/mL (≈ 1080 µM) | 250 µg/mL (≈ 542 µM) | 250 µg/mL (≈ 542 µM) | 200 µg/mL (≈ 433 µM) | 250 µg/mL (≈ 542 µM) | 200 µg/mL (≈ 433 µM) | 200 µg/mL (≈ 433 µM) | 200 µg/mL (≈ 433 µM) | 62.5 µg/mL (≈ 135 µM) | 100 µg/mL (≈ 217 µM) |  |  | 99% |  |
| CC1(C)S[C@@H]2[C@H](NC(=O)[C@H](N)c3ccccc3)C(=O)N2[C@H]1C(=O)O [AMPICILLIN] |  |  |  |  |  | 100 µg/mL (≈ 286 µM) | 100 µg/mL (≈ 286 µM) | 250 µg/mL (≈ 715 µM) | 100 µg/mL (≈ 286 µM) | 100 µg/mL (≈ 286 µM) | 100 µg/mL (≈ 286 µM) | 100 µg/mL (≈ 286 µM) |  |  |  |  |
| O=C(O)c1cn(C2CC2)c2cc(N3CCNCC3)c(F)cc2c1=O [CIPROFLOXACIN] |  |  |  |  |  | 50 µg/mL (≈ 151 µM) | 50 µg/mL (≈ 151 µM) | 50 µg/mL (≈ 151 µM) | 25 µg/mL (≈ 75.4 µM) | 25 µg/mL (≈ 75.4 µM) | 25 µg/mL (≈ 75.4 µM) | 25 µg/mL (≈ 75.4 µM) |  |  |  |  |
